Assay results from publication PMC10903085 (Neurotherapeutics, 2023).
“Also recorded” adds a separate entry of the source.

Tests used:
[1] = tested on: SFK; details: cited from earlier work
[2] = tested on: Sam68(PxxP)-FynSH3; details: cited from earlier work
[3] = molecular target: T1, Tau-FynSH3 interaction (Homo sapiens, UniProt P10636); experiment: Tau-FynSH3 AlphaScreen; type: binding; details: left-hand phenyl ring removed
[4] = tested on: primary rat neurons; experiment: Modified MTT assay of Aβ toxicity in primary neurons; type: cell-based; details: compound 0.3, 3 or 15 μM, 90-min pretreatment, 2.5 μM Aβ, 24 h
[5] = tested on: Tau-tubulin interaction; experiment: Tau-tubulin PLA in untransfected HEK-293 cells; type: cell-based, human; details: 15 μM, 24 h
Summary of the method: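 Untransfected HEK-293 cells were grown 48 h, then exposed to 15 μM test compound for 24 h and fixed. PLA for endogenous Tau–α-tubulin proximity used Tau (1:1000) and α-tubulin (1:2000) primary antibodies, with the permeabilisation, blocking, probe, ligation and amplification steps of the neuronal PLA.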

[6] = tested on: primary neurons; experiment: Multi-electrode array, Aβ-induced network hyperexcitability; type: cell-based, rat; details: 1 h pretreatment, 500 nM Aβ oligomers, 4 h
[7] = molecular target: Fyn (Homo sapiens, UniProt P06241); experiment: Custom kinase panel for Fyn; type: binding; details: 3 μM; activity defined as <35 % of control
[8] = molecular target: Tau-BIN1SH3 interaction (Homo sapiens, UniProt P10636); experiment: Tau-Flag PLA, Tau-BIN1SH3 in HEK-293 cells; type: cell-based; details: 15 μM
Summary of the method: (§1)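 HEK-293 cells on PDL/laminin coverslips in DMEM with 10 % FBS were co-transfected (Fugene) with 125 ng human 4R2N Tau-mKate2 and 500 ng GST-SH3-Flag plasmid for the relevant SH3 domain. After 24 h, test compound was added at 15 μM final, and cells were fixed 24 h later. PLA used Tau (1:1000) and Flag (1:1000) antibodies, with puncta quantified by thresholding.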

[9] = tested on: Fyn; experiment: Western blot of Fyn levels in primary neurons; type: cell-based, rat; details: 15 μM, 24 h
Summary of the method: (§2)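 Rat primary neurons at DIV13 were treated with 15 μM test compound or vehicle for 24 h. They were lysed in Tris/NaCl/EDTA buffer containing SDS, Triton and deoxycholate. 5 μg protein (Bradford) was run on 4–12 % bis-tris/MOPS gels and blotted to PVDF. Blots were probed overnight at 4 °C for Fyn (1:1000), then GAPDH (1:5000), stripped and reprobed for Tau (1:10,000). Infrared detection was used, with densitometry.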

[10] = Oral administration, brain and plasma concentrations; type: in vivo, mouse; details: male CD1 mice, PO 5 mg/kg, 1 h, 2 h, 4 h post-treatment
Summary of the method: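 Male CD1 mice received test compound orally at 5 mg/kg, formulated at 1 mg/mL in 10 % NMP, 60 % PEG400 and 30 % saline. Brain and plasma levels were measured by HPLC-MS at 1, 2 and 4 h after dosing, and the brain/plasma ratio was taken from these.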

[11] = molecular target: FynSH3 (Homo sapiens, UniProt P06241); experiment: Isothermal titration calorimetry with FynSH3; type: binding; details: 25 °C
Summary of the method: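 Purified human FynSH3 from E. coli was dialysed at 4 °C into 20 mM Tris, 150 mM NaCl, pH 8.0, quantified by A280 and brought to 5 % DMSO. The cell held ~120 μM FynSH3 and the syringe 1 mM test compound. Sixteen 2.5 μL injections were made at 25 °C. Titrant-into-buffer heat was used as background, and data were fitted to a one-set-of-sites model.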

[12] = molecular target: Tau-PxxP5/6 (Homo sapiens, UniProt P10636); experiment: Isothermal titration calorimetry with Tau-PxxP5/6 peptide; type: binding; details: 25 °C
Summary of the method: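 Calorimetric titration at 25 °C in 5 % DMSO. About 120 μM Tau-PxxP5/6 peptide sat in the cell and 1 mM test compound in the syringe. Sixteen 2.5 μL injections were made. Mixing heat from titrant into buffer alone was used as background, and the normalised heat was fitted to a one-set-of-sites model.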

[13] = molecular target: Tau-SrcSH3 interaction (Homo sapiens, UniProt P10636); experiment: Tau-Flag PLA, Tau-SrcSH3 in HEK-293 cells; type: cell-based; details: 15 μM
Summary of the method: as §1

[14] = tested on: Tau-Fyn interaction; experiment: Endogenous Tau-Fyn PLA in primary neurons; type: cell-based, rat; details: 24 h
Summary of the method: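 Rat hippocampal neurons (E19 Sprague-Dawley embryos) grown on coated coverslips to DIV20, treated with test compound or vehicle, and fixed in PFA 24 h later. Cells were permeabilised in 0.25 % Triton X-100 and blocked in 5 % NGS. Tau (1:1000) and Fyn (1:250) antibodies were applied overnight at 4 °C, then Duolink PLA was run. Thresholded puncta were counted from 5–7 images per coverslip and normalised to vehicle slides; analysis was blinded.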

[15] = tested on: 97 kinases; experiment: Eurofins DiscoverX ScanEDGE kinase panel; type: binding; details: 3 μM; activity defined as <35 % of control
[16] = molecular target: T1, Tau-FynSH3 interaction; experiment: Tau-Flag PLA, Tau-FynSH3 in HEK-293 cells; type: cell-based; details: HEK293, read-out: Inhibition of Tau-FynSH3 interaction (PLA)
Summary of the method: as §1

[17] = molecular target: Tau-LckSH3 interaction (Homo sapiens, UniProt P10636); experiment: Tau-Flag PLA, Tau-LckSH3 in HEK-293 cells; type: cell-based; details: 15 μM
Summary of the method: as §1

[18] = tested on: Tau; experiment: Western blot of Tau levels in primary neurons; type: cell-based, rat; details: 15 μM, 24 h
Summary of the method: as §2

[19] = Metabolic stability in mouse liver microsomes; type: in vitro ADME
[20] = Phase IIa clinical trial, tolerable dose; cited from earlier work

T1 sequence (P10636 1-441 isoform P10636-8): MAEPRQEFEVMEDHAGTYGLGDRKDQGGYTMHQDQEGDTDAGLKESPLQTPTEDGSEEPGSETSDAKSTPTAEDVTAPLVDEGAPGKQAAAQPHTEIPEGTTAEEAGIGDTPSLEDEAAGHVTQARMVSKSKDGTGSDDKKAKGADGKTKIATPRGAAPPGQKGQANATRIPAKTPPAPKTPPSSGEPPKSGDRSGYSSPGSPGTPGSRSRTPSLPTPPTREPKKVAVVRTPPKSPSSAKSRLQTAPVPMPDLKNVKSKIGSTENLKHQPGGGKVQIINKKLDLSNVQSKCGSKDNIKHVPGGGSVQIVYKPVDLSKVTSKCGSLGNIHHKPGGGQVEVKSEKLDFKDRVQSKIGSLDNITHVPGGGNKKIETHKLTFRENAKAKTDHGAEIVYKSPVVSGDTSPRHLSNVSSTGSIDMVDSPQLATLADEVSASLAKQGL
FynSH3, sequence (P06241 82-143 limits assumed): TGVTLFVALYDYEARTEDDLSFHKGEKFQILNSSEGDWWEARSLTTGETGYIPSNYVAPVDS
Fyn (Homo sapiens, UniProt P06241), sequence (P06241 whole entry): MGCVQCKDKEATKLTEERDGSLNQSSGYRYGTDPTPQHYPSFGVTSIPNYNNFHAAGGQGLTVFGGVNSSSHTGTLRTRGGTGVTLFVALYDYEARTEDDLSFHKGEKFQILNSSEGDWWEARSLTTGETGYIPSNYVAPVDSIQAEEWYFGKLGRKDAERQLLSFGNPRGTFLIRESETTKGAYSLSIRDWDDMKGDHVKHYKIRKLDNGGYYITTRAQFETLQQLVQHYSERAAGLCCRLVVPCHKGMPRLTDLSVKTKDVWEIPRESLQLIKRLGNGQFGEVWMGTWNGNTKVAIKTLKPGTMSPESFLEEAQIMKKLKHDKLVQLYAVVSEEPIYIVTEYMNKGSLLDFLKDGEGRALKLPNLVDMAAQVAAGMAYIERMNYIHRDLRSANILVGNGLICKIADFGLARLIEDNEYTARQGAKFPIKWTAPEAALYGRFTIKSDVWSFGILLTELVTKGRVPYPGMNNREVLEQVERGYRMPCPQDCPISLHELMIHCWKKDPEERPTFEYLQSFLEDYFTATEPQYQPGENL
Tau-SrcSH3 interaction, sequence (P10636 1-441 isoform P10636-8): as the sequence (P10636 1-441 isoform P10636-8) above
Tau-BIN1SH3 interaction, sequence (P10636 1-441 isoform P10636-8): as above
Tau-LckSH3 interaction, sequence (P10636 1-441 isoform P10636-8): as above

Molecule: UCS15A
- Inhibition of SFK kinase activity [1]: does not inhibit SFK kinase activity
- Inhibition of Sam68(PxxP)-FynSH3 interaction [2]: inhibited

Molecule: O=C(CN1CCOCC1)Nc1nnc(-c2ccccn2)[nH]1 [SRI-43143, 2-Morpholino-N-(5-(pyridin-2-yl)-4H-1,2,4-triazol-3-yl)acetamide]
- Reduction of AlphaScreen activity relative to SRI-39669 [3]: 8–10 fold

Molecule: Cc1ccc2c(c1)SCC(=O)N2CC(=O)Nc1nnc(-c2ccccn2)[nH]1 [SRI-39488, 2-(7-methyl-3-oxo-2,3-dihydro-4H-benzo[b][1,4]thiazin-4-yl)-N-(5-(pyridin-2-yl)-4H-1,2,4-triazol-3-yl)acetamide]
- Amelioration of Aβ toxicity in modified MTT assay [4]: inhibited Aβ toxicity

Molecule: O=C(CN1CCOc2ccccc21)Nc1nnc(-c2ccccn2)[nH]1 [SRI-42667, 2-(2,3-Dihydro-4H-benzo[b][1,4]oxazin-4-yl)-N-(5-(pyridin-2-yl)-4H-1,2,4-triazol-3-yl)acetamide]
- Amelioration of Aβ toxicity in modified MTT assay [4]: ameliorates Aβ toxicity; also recorded: inhibited Aβ toxicity
- Inhibition of Tau-tubulin interaction (PLA) [5]: does not inhibit Tau-tubulin interaction
- Prevention of Aβ-induced network hyperexcitability (MEA) ([6]; 3 μM): prevented Aβ-induced network hyperexcitability
- Prevention of Aβ-induced network hyperexcitability (MEA) ([6]; 15 μM): prevented Aβ-induced network hyperexcitability
- Inhibition of Fyn kinase [7]: did not inhibit
- Inhibition of Tau-BIN1 SH3 interaction (PLA) [8]: moderately inhibited
- Fyn levels [9]: does not reduce
- Detection in plasma and brain after oral administration [10]: observed in both plasma and brain
- Binding to FynSH3 by ITC [11]: did not bind FynSH3
- Interaction with Tau-PxxP5/6 peptide by ITC [12]: no interaction
- Inhibition of Tau-SrcSH3 interaction (PLA) [13]: did not significantly inhibit
- Reduction of endogenous Tau-Fyn PLA ([14]; 3 μM): reduces endogenous Tau-Fyn PLA
- Reduction of endogenous Tau-Fyn PLA ([14]; 15 μM): reduces endogenous Tau-Fyn PLA
- Inhibition of any of the 97 kinases [15]: did not inhibit
- inhibition at 15 µM [16]: 37%
- Inhibition of Tau-LckSH3 interaction (PLA) [17]: strongly inhibited
- Tau levels [18]: does not reduce

Molecule: O=C(CN1C(=O)CSc2cc(Cl)ccc21)Nc1nnc(-c2ccccn2)[nH]1 [SRI-39211, 2-(7-chloro-3-oxo-2,3-dihydro-4H-benzo[b][1,4]thiazin-4-yl)-N-(5-(pyridin-2-yl)-4H-1,2,4-triazol-3-yl)acetamide]
- Amelioration of Aβ toxicity in modified MTT assay [4]: inhibited Aβ toxicity

Molecule: O=C(CN1CCSc2ccccc21)Nc1nnc(-c2ccccn2)[nH]1 [SRI-39669, 2-(2,3-dihydro-4H-benzo[b][1,4]thiazin-4-yl)-N-(5-(pyridin-2-yl)-4H-1,2,4-triazol-3-yl)acetamide]
- Detection in plasma and brain after oral administration [10]: detected in both plasma and brain

Molecule: O=C(CN1C(=O)CSc2cc(F)ccc21)Nc1nnc(-c2ccccn2)[nH]1 [SRI-39210, 2-(7-fluoro-3-oxo-2,3-dihydro-4H-benzo[b][1,4]thiazin-4-yl)-N-(5-(pyridin-2-yl)-4H-1,2,4-triazol-3-yl)acetamide]
- Amelioration of Aβ toxicity in modified MTT assay [4]: inhibited Aβ toxicity
- Detection in plasma and brain after oral administration [10]: able to detect SRI-39210 in plasma, it did not cross the BBB and was not present in brain
- half-life [19]: 2.43 h

Molecule: CN1CCN(CCOc2cc(OC3CCOCC3)c3c(Nc4c(Cl)ccc5c4OCO5)ncnc3c2)CC1 [saracatinib]
- Clinical benefit in AD [20]: no clinical benefit

Molecule: O=C(CN1CCCc2ccccc21)Nc1nnc(-c2ccccn2)[nH]1 [SRI-42654, 2-(3,4-Dihydroquinolin-1(2H)-yl)-N-(5-(pyridin-2-yl)-4H-1,2,4-triazol-3-yl)acetamide]
- Amelioration of Aβ toxicity in modified MTT assay [4]: inhibited Aβ toxicity

Molecule: O=C(CN1CCCCC1)Nc1nnc(-c2ccccn2)[nH]1 [SRI-43142, 2-(piperidin-1-yl)-N-(5-(pyridin-2-yl)-4H-1,2,4-triazol-3-yl)acetamide]
- Reduction of AlphaScreen activity relative to SRI-39669 [3]: 8–10 fold
